In publication PMC9079187 (ACS nano, 2021):
Where two headings read alike, the source gives them in different places.

Assays:
[1] = system: hippocampus of middle aged humans; settings: middle aged humans of around 40 years of age; contrast agent; cited from earlier work
[2] = Zeta potential measurement; format: physicochemical; settings: Malvern Zetasizer Nano; with NPs
[3] = Dynamic light scattering; format: physicochemical; settings: DLS, Malvern Zetasizer Nano; DPBS pH 7.4, 0.05 mM, filtered 0.22 μm
[4] = Biodistribution in peripheral organs by ICP-MS; format: in vivo, mouse; settings: ICP-MS of Gd
Procedure, shortened: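 Male and female C57BL/6J mice, three aged 2 months and three aged 12 months, received 100 μL of 0.5 mM control or targeted Gd-oxide NPs. Transcardial perfusion with ice-cold DPBS followed at 1 hr. Heart, lung, liver, kidneys, spleen, colon and intestine were weighed and digested in HNO3 at 100 °C for 120 minutes. Samples were filtered, diluted and measured for Gd by ICP-MS.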

[5] = molecular target: T1, human claudin-9 (Homo sapiens, UniProt O95484); assay: Microscale thermophoresis; format: binding; settings: MST; buffer with 0.1% n-Undecyl-β-D-Maltopyranoside; 23°C; C1C2-NP fixed at 70 nM, claudin-9 0.6-20000 nM
T1 sequence (O95484 1-217): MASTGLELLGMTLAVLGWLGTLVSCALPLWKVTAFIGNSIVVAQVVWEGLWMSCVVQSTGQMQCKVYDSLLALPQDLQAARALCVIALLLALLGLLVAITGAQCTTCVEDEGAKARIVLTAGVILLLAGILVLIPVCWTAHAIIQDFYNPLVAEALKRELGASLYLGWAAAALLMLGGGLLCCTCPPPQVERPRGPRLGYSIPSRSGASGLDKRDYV
Procedure, shortened: (§1)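 Microscale thermophoresis on a Monolith instrument. AF647-labelled test NP was held at 70 nM against titrated human claudin-3 (0.4–14000 nM), claudin-4 (0.8–28000 nM) or claudin-9 (0.6–20000 nM). Buffer was 10 mM Tris-HCl pH 8.0, 100 mM NaCl, 4% glycerol and 0.1% n-undecyl-β-D-maltopyranoside. As a non-specific control, detergent was titrated 10 mM–0.7 μM against 1 μM AF647-labelled control NP.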

[6] = molecular target: T2, mouse claudin-1 in bEnd.3 cells (Mus musculus, UniProt O88551); assay: In vitro fluorescence imaging of NP binding to bEnd.3 cells; format: cell-based
T2 sequence (O88551 1-211): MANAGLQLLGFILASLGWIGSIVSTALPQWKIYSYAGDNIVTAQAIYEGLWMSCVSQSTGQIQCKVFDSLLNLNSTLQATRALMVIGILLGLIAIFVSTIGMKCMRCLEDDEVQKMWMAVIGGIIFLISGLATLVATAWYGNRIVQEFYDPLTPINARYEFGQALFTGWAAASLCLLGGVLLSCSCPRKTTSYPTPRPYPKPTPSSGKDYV
Procedure, shortened: (§2)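 bEnd.3 mouse brain endothelial cells were grown in DMEM. For mouse claudin-1, cells were treated with ethanol (50 mM) to induce expression. For human claudin-1, cells were transfected with a pCMV plasmid encoding it. Cells were then incubated with AF-647-labelled targeted NPs for 4 hrs and imaged by fluorescence. Claudin-1 induction was checked by western blot relative to β-actin.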

[7] = molecular target: T3, human claudin-4 (Homo sapiens, UniProt O14493); assay: Microscale thermophoresis; format: binding; settings: MST; buffer with 0.1% n-Undecyl-β-D-Maltopyranoside; 23°C; C1C2-NP fixed at 70 nM, claudin-4 0.8-28000 nM
T3 sequence (O14493 1-209): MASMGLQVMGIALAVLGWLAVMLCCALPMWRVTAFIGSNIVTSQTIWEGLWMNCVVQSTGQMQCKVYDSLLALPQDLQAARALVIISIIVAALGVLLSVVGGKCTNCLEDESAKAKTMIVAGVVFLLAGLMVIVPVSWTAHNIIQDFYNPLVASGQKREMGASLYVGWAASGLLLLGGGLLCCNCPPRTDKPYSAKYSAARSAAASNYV
Procedure, shortened: as §1

[8] = molecular target: T4, claudin-1 on brain endothelial cells (Mus musculus, UniProt O88551); format: in vivo; settings: corpus callosum and hippocampus, confocal, ~2 hrs post-injection
T4 sequence (O88551 1-211): T2 sequence (O88551 1-211)
Procedure, shortened: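 Male and female C57BL/6J mice, 2 and 12 months old, received 100 μL of 0.5 mM test NP by tail vein, then a 100 μL PBS flush. About 2 h after injection they were perfused with 4% PFA and brains fixed 24 h. Sections were blocked 1 h at RT, stained overnight at 4 °C with rat anti-CD31 (1:250) and rabbit anti-claudin-1 (1:100), then AF488/AF555 secondaries (1:250, 2 h, RT) and DAPI. Confocal imaging used a 40x objective; colocalization was quantified with JACoP on ≥3 random fields per region per mouse.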

[9] = molecular target: T5, human claudin-3 (Homo sapiens, UniProt O15551); assay: Microscale thermophoresis; format: binding; settings: MST; claudin-3 0.4-14000 nM; C1C2-NP fixed at 70 nM; buffer with 0.1% n-Undecyl-β-D-Maltopyranoside; 23°C
T5 sequence (O15551 1-220): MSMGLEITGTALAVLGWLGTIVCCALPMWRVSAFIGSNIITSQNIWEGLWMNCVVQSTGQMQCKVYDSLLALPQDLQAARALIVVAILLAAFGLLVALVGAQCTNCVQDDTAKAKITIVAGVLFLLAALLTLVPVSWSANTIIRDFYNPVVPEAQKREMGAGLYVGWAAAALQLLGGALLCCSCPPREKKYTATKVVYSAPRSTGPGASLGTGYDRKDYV
Procedure, shortened: as §1

[10] = molecular target: T6, human claudin-1 expressed in bEnd.3 cells (Homo sapiens, UniProt O95832); format: cell-based; settings: plasmid transfection; NP incubation 4 hrs; fluorescence
T6 sequence (O95832 1-211): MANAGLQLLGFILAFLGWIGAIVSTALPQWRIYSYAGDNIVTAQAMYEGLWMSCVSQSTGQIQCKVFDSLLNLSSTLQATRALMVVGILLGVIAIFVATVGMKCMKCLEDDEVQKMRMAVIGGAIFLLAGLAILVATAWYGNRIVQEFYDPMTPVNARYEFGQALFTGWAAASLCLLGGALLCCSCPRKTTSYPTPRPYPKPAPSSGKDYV
Procedure, shortened: as §2

[11] = molecular target: C1C2-NP (C1C2 peptide conjugated to PEG diacid coated Gd nanoparticles, AF647 labeled); assay: MST

## CNC[C@H](O)[C@@H](O)[C@H](O)[C@H](O)CO.CNC[C@H](O)[C@@H](O)[C@H](O)[C@H](O)CO.O=C([O-])CN(CCN(CC(=O)[O-])CC(=O)O)CCN(CC(=O)O)C(COCc1ccccc1)C(=O)[O-].[Gd+3] (centres unmarked) [MultiHance]
[1]
  K^trans, hippocampus: ~ 0.001 min^−1

## GSQIYMICNQFYTPGGTG [Ocldn207-NP]
[2]
  Zeta Potential: 3.65±0.19 mV
[3]
  Hydrodynamic size: 14.23±0.11 nm

## QEFYDPLTPINARYE [Cldn146-NP]
[2]
  Zeta Potential: 1.62±0.13 mV
[3]
  Hydrodynamic size: 13.94±0.08 nm

## SCVSQSTGQIQCKVFDSLLNLNSTLQAT [Cldn53-NP]
[2]
  Zeta Potential: 2.24±0.18 mV
[3]
  Hydrodynamic size: 13.8±0.11 nm

## SSVSQSTGQIQSKVDSLLNLNSTQATR [C1C2-NP]
[4]; 1 hr post-injection of 100 μL of 0.5 mM NPs, versus control NPs
  accumulation in the kidney: increased
[4]; 1 hr post-injection, three mice per age
  accumulation in kidneys, 12-month-old compared to 2-month-old mice: higher
[5]
  binding to human claudin-9 (in words): quite weak
[6]; ethanol (50mM) induced claudin-1, NP incubation 4 hrs
  NP binding to ethanol-exposed bEnd.3 cells: much higher binding
[6]; normal culture, low claudin-1 expression, AF-647 modified NPs
  NP binding to control bEnd.3 cells: no binding
[7]
  binding to human claudin-4 (in words): quite weak
[8]; 2-month-old mice
  colocalization of claudin-1, CD31 and nanoparticles in brain: not observed
[8]; 12-month-old mice
  colocalization of claudin-1, CD31 and nanoparticles in brain: colocalization
[2]
  Zeta Potential: 7.81±0.38 mV
[3]
  Hydrodynamic size: 14.5±0.13 nm
[9]
  binding to human claudin-3 (in words): does not show any binding
[10]
  NP binding to bEnd.3 cells transfected to express human claudin-1: High NP binding

## recombinant human claudin-1 (from UniProt O95832 1-211) (natural protein)
[11]
  Kd: 21 µM
